Test results as given in ChEMBL document CHEMBL1833929, “Design, synthesis and anticancer activity of novel dihydrobenzofuro[4,5-b][1,8]naphthyridin-6-one derivatives” (Bioorg Med Chem Lett, 2011).
pIC50: −log10 of the molar value.

Key:
PC-3 [1] = assay: Cytotoxicity against androgen receptor-negative human PC3 cells after 48 hrs by MTT assay; format: functional, cell-based; conditions: PC-3, 48 h
Outline: (§1)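 Cells kept in RPMI-1640 with 10% heat-inactivated FBS, 1.25 mM HEPES and 1% penicillin/streptomycin. Seeded at 2×10^3 cells/well and grown 48 h, then treated with a range of concentrations for 24 or 48 h. MTT (5 mg/mL) added for 4 h at 37 °C, formazan dissolved in DMSO, absorbance read at 540 nm. Triplicate. IC50 from log concentration vs % viability loss; doxorubicin reference.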

PC-3 [2] = assay: Cytotoxicity against androgen receptor-negative human PC3 cells after 24 hrs by MTT assay; format: functional, cell-based; conditions: PC-3, 24 h; outline: as §1
DU-145 [3] = assay: Cytotoxicity against human DU145 cells after 48 hrs by MTT assay; format: functional, cell-based; conditions: DU-145, 48 h; outline: as §1
DU-145 [4] = assay: Cytotoxicity against human DU145 cells after 24 hrs by MTT assay; format: functional, cell-based; conditions: DU-145, 24 h; outline: as §1
LNCaP [5] = assay: Cytotoxicity against androgen receptor-positive human LNCAP cells after 48 hrs by MTT assay; format: functional, cell-based; outline: as §1
LNCaP [6] = assay: Cytotoxicity against androgen receptor-positive human LNCAP cells after 24 hrs by MTT assay; format: functional, cell-based; outline: as §1
[7] = Cytotoxicity against human MCF7/ADR cells after 24 hrs by MTT assay; format: functional, cell-based; conditions: NCI/ADR-RES; outline: as §1
[8] = Cytotoxicity against human MCF7/ADR cells after 48 hrs by MTT assay; format: functional, cell-based; conditions: NCI/ADR-RES; outline: as §1
MCF7 [9] = assay: Cytotoxicity against estrogen receptor-positive human MCF7 cells after 24 hrs by MTT assay; format: functional, cell-based; conditions: MCF7, 24 h; outline: as §1
MCF7 [10] = assay: Cytotoxicity against estrogen receptor-positive human MCF7 cells after 48 hrs by MTT assay; format: functional, cell-based; conditions: MCF7, 48 h; outline: as §1
[11] = Cell cycle arrest in human MCF7/ADR cells assessed as accumulation at G1 phase at 0.05 uM after 48 hrs using propidium iodide staining by flow cytometry (reference value: 62.15 +/- 3.14 %); format: functional, cell-based; conditions: NCI/ADR-RES
Outline: (§2)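 MCF-7/ADR cells exposed to test agent for 48 h, collected, washed and suspended in cold PBS. Fixed in chilled 75% methanol, then stained with PI solution (100 µg/mL RNase, 10 µg/mL PI in PBS). Phase distribution (G1, S, G2/M) determined by flow cytometry. Mean ± SEM of three independent experiments; one-way ANOVA with Newman–Keuls post hoc test, p<0.05.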

[12] = Cell cycle arrest in human MCF7/ADR cells assessed as accumulation at G1 phase at 0.1 uM after 48 hrs using propidium iodide staining by flow cytometry (reference value: 62.15 +/- 3.14 %); format: functional, cell-based; conditions: NCI/ADR-RES; outline: as §2
[13] = Cell cycle arrest in human MCF7/ADR cells assessed as accumulation at G1 phase at 0.2 uM after 48 hrs using propidium iodide staining by flow cytometry (reference value: 62.15 +/- 3.14 %); format: functional, cell-based; conditions: NCI/ADR-RES; outline: as §2
[14] = Cell cycle arrest in human MCF7/ADR cells assessed as accumulation at S phase at 0.05 uM after 48 hrs using propidium iodide staining by flow cytometry (reference value: 15.34 +/- 0.98 %); format: functional, cell-based; conditions: NCI/ADR-RES; outline: as §2
[15] = Cell cycle arrest in human MCF7/ADR cells assessed as accumulation at S phase at 0.1 uM after 48 hrs using propidium iodide staining by flow cytometry (reference value: 15.34 +/- 0.98 %); format: functional, cell-based; conditions: NCI/ADR-RES; outline: as §2
[16] = Cell cycle arrest in human MCF7/ADR cells assessed as accumulation at S phase at 0.2 uM after 48 hrs using propidium iodide staining by flow cytometry (reference value: 15.34 +/- 0.98 %); format: functional, cell-based; conditions: NCI/ADR-RES; outline: as §2
[17] = Cell cycle arrest in human MCF7/ADR cells assessed as accumulation at G2/M phase at 0.05 uM after 48 hrs using propidium iodide staining by flow cytometry (reference value: 22.51 +/- 1.5 %); format: functional, cell-based; conditions: NCI/ADR-RES; outline: as §2
[18] = Cell cycle arrest in human MCF7/ADR cells assessed as accumulation at G2/M phase at 0.1 uM after 48 hrs using propidium iodide staining by flow cytometry (reference value: 22.51 +/- 1.5 %); format: functional, cell-based; conditions: NCI/ADR-RES; outline: as §2
[19] = Cell cycle arrest in human MCF7/ADR cells assessed as accumulation at G2/M phase at 0.2 uM after 48 hrs using propidium iodide staining by flow cytometry (reference value: 22.51 +/- 1.5 %); format: functional, cell-based; conditions: NCI/ADR-RES; outline: as §2
MCF7 [20] = assay: Ratio of doxorubicin IC50 to compound IC50 for estrogen receptor-positive human MCF7 cells after 48 hrs by MTT assay; format: functional
LNCaP [21] = assay: Ratio of IC50 for androgen receptor-negative human PC3 cells to IC50 for androgen receptor-positive human LNCAP cells; format: functional
DU-145 [22] = assay: Ratio of IC50 for androgen receptor-negative human PC3 cells to IC50 for human DU145 cells; format: functional
NCI/ADR-RES = assay: Ratio of IC50 for androgen receptor-negative human PC3 cells to IC50 for human MCF7/ADR cells; format: functional
MCF7 [23] = assay: Ratio of IC50 for androgen receptor-negative human PC3 cells to IC50 for estrogen receptor-positive human MCF7 cells; format: functional
[24] = Cell cycle arrest in human MCF7/ADR cells assessed as accumulation at G1 phase at 5 uM after 48 hrs using propidium iodide staining by flow cytometry (reference value: 62.15 +/- 3.14 %); format: functional, cell-based; conditions: NCI/ADR-RES; outline: as §2
[25] = Cell cycle arrest in human MCF7/ADR cells assessed as accumulation at S phase at 5 uM after 48 hrs using propidium iodide staining by flow cytometry (reference value: 15.34 +/- 0.98 %); format: functional, cell-based; conditions: NCI/ADR-RES; outline: as §2
[26] = Cell cycle arrest in human MCF7/ADR cells assessed as accumulation at G2/M phase at 5 uM after 48 hrs using propidium iodide staining by flow cytometry (reference value: 22.51 +/- 1.5 %); format: functional, cell-based; conditions: NCI/ADR-RES; outline: as §2

SMILES	pIC50 (PC-3 [1])	pIC50 (PC-3 [2])	pIC50 (DU-145 [3])	pIC50 (DU-145 [4])	pIC50 (LNCaP [5])	pIC50 (LNCaP [6])	pIC50 [7]	pIC50 [8]	pIC50 (MCF7 [9])	pIC50 (MCF7 [10])	Activity [11] [%]	Activity [12] [%]	Activity [13] [%]	Activity [14] [%]	Activity [15] [%]	Activity [16] [%]	Activity [17] [%]	Activity [18] [%]	Activity [19] [%]	further results
COc1cc2c(c3c1c(=O)c1cccnc1n3C)C[C@H]([C@@]1(C)CO1)O2 (racemic)	6.52	6.25	6.82	6.26	6.85	6.32	6.31	6.82	6.18	6.59	63.5	57.4	51.2	12.4	8.97	7.68	24.1	33.7	41.1	
COc1cc2c(c3c1c(=O)c1cccnc1n3C)C[C@H]([C@]1(C)CO1)O2 (racemic)	5.67	5.33	6.08	5.63	6.07	5.61	5.66	6.04	5.74	5.99	68.4	64.6	55.2	11.2	13.6	16.6	20.5	21.8	28.3	Ratio IC50 (MCF7 [20]): 1.5; Ratio IC50 (LNCaP [21]): 2; Ratio IC50 (DU-145 [22]): 2; Ratio IC50 (NCI/ADR-RES): 2; Ratio IC50 (MCF7 [23]): 2
COc1cccc2c1C(=O)c1c(O)c3c(c(O)c1C2=O)C[C@@](O)(C(=O)CO)C[C@@H]3O[C@H]1C[C@H](N)[C@H](O)[C@H](C)O1 [DOXORUBICIN]	5.91	5.39	6.24	5.20	5.78	5.13	< 4.70	4.87												Activity [24]: 53.3%; Activity [25]: 21.9%; Activity [26]: 24.6%
